Measurements reported in ChEMBL document CHEMBL1932985, “Identification of biaryl sulfone derivatives as antagonists of the histamine H₃ receptor: discovery of (R)-1-(2-(4'-(3-methoxypropylsulfonyl)biphenyl-4-yl)ethyl)-2-methylpyrrolidine (APD916)” (Bioorg Med Chem Lett, 2012).
Each block holds one molecule with its values, some of them ahead of it. The source made the active and inactive calls. The calls are words filed in the database; no cut-off is given here.

Tests used:
[1] = Ratio of (R)-3-(4'-(2-(2-methylpyrrolidin-1-yl)ethyl)biphenyl-4-ylsulfonyl)propan-1-ol level in brain to plasma in Sprague-Dawley rat at 3 mg/kg, po and iv after 0.75 to 3 hrs by LC-MS/MS analysis; format: ADME, organism-based; parameters: dose 3 mg/kg, route oral
Outline: (§1)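 Exposure to the hydroxylated metabolite was measured after the propyl parent was given to rats at 3 mg/kg PO. Brain (µg/mg) and plasma (µg/mL) levels were taken at 3 time points, and the ratio was the mean.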

[2] = system: Rattus norvegicus; assay: Tmax in Sprague-Dawley rat assessed as (R)-3-(4'-(2-(2-methylpyrrolidin-1-yl)ethyl)biphenyl-4-ylsulfonyl)propan-1-ol level at 3 mg/kg, po and iv by LC-MS/MS analysis; format: ADME, organism-based; parameters: dose 3 mg/kg, route oral; conditions: in vivo; outline: as §1
[3] = system: Rattus norvegicus; assay: Inhibition of RAMH-induced dipsogenia in po dosed Sprague-Dawley rat administered 30 mins prior to RAMH challenge measured up to 20 mins; format: functional; conditions: read-out: MED
Outline: (§2)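 Rats given compound orally 0.5 h (or, for duration of action, at selected times up to 6 h) before RAMH 10 mg/kg SC; water consumed over 20 min measured. Screening doses 1 or 0.3 mg/kg PO, also 0.1 mg/kg; duration study at 0.6 mg/kg PO. MED = minimum dose fully inhibiting drinking; means ± SEM.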

[4] = Tmax in Sprague-Dawley rat at 3 mg/kg, po and iv by LC-MS/MS analysis; format: ADME, organism-based; parameters: dose 3 mg/kg, route oral; conditions: in vivo
Outline: (§3)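 Rats were given the compound both IV and PO in a routine PK study. Tmax came from the PO arm and Vss from the IV arm.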

[5] = Oral bioavailability in Sprague-Dawley rat at 3 mg/kg by LC-MS/MS analysis; format: ADME, organism-based; conditions: in vivo
Outline: (§4)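 Rat PK after IV and PO dosing; plasma Cmax, Tmax, IV half-life and Vss determined; oral bioavailability from AUCpo/AUCiv. Metabolite exposure determined after a 3 mg/kg PO parent dose.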

[6] = Half life in Sprague-Dawley rat at 3 mg/kg, iv by LC-MS/MS analysis; format: ADME, organism-based; parameters: dose 3 mg/kg, route intravenous; conditions: in vivo; outline: as §4
[7] = system: Rattus norvegicus; assay: Volume of distribution at steady state in Sprague-Dawley rat at 3 mg/kg, po and iv by LC-MS/MS analysis; format: ADME, organism-based; parameters: dose 3 mg/kg, route oral; conditions: in vivo; outline: as §3
[8] = system: Plasma; assay: Cmax in Sprague-Dawley rat plasma assessed as (R)-3-(4'-(2-(2-methylpyrrolidin-1-yl)ethyl)biphenyl-4-ylsulfonyl)propan-1-ol level at 3 mg/kg, po and iv by LC-MS/MS analysis; format: ADME, organism-based; parameters: dose 3 mg/kg, route oral; conditions: in vivo; outline: as §4
[9] = molecular target: Histamine H3 receptor (Rattus norvegicus, UniProt Q9QYN8); assay: Displacement of N-[3H]-methylhistamine from histamine H3 receptor in rat cortex membranes; format: cell membranes, Membrane
Sequence of Histamine H3 receptor (Q9QYN8 whole entry): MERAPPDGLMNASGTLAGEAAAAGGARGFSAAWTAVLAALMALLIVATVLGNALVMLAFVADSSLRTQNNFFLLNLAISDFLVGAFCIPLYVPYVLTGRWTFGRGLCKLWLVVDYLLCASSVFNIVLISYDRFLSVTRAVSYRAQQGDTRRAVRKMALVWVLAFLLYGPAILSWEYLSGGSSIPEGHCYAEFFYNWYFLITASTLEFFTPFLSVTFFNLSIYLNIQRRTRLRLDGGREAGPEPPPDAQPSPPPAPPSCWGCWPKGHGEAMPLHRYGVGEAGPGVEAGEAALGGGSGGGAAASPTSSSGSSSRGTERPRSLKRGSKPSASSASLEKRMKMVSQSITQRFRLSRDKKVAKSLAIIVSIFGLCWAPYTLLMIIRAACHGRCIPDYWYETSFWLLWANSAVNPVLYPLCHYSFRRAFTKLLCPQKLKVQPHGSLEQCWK

[10] = Cmax in Sprague-Dawley rat plasma at 3 mg/kg, po and iv by LC-MS/MS analysis; format: ADME, organism-based; parameters: dose 3 mg/kg, route oral; outline: as §4
[11] = system: Rattus norvegicus; assay: Inhibition of RAMH-induced dipsogenia in Sprague-Dawley rat at 0.6 mg/kg, po administered 1 hr prior to RAMH challenge measured up to 20 mins; format: functional, organism-based; parameters: dose 0.6 mg/kg; outline: as §2
[12] = system: Rattus norvegicus; assay: Inhibition of RAMH-induced dipsogenia in Sprague-Dawley rat at 0.1 mg/kg, po administered 30 mins prior to RAMH challenge measured up to 20 mins; format: functional, organism-based; parameters: dose 0.1 mg/kg; outline: as §2
[13] = system: Rattus norvegicus; assay: Inhibition of RAMH-induced dipsogenia in Sprague-Dawley rat at 0.6 mg/kg, po administered 30 mins prior to RAMH challenge measured up to 20 mins; format: functional, organism-based; parameters: dose 0.6 mg/kg; outline: as §2
[14] = Solubility of the compound in water; format: physicochemical
[15] = system: Rattus norvegicus; assay: Effect on sleep-awake cycle in EEG/EMG Sprague-Dawley rat model assessed as increase in wakefulness at 0.6 mg/kg, po measured for 2 hrs; format: functional, organism-based; parameters: dose 0.6 mg/kg
Outline: (§5)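 Rats with chronically implanted cortical electrodes dosed orally (0.6 mg/kg; dose-response also run) during subjective night, about four hours after lights on; wake time recorded over 8 h versus vehicle and assessed over first 1, 2 and 4 h; means ± SEM.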

[16] = molecular target: Histamine H2 receptor (Homo sapiens) (UniProt P25021); assay: Binding affinity to H2 receptor at 10 uM relative to control
Sequence of Histamine H2 receptor (Homo sapiens) (P25021 whole entry): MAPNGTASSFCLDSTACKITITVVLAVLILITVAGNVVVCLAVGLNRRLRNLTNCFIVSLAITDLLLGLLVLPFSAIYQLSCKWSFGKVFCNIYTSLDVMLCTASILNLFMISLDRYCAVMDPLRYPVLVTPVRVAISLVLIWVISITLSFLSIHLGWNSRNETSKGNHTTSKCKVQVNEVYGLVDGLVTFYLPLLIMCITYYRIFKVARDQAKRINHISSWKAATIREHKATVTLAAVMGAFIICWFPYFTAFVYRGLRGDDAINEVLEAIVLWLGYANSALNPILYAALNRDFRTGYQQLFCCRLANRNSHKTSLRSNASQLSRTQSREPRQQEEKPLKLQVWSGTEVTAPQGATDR
Outline: (§6)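 Broad binding panel of 80 receptors, including histamine H1, H2 and H4, with compound tested at 10 µM; binding expressed as percent of control.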

[17] = molecular target: Histamine H4 receptor (Homo sapiens) (UniProt Q9H3N8); assay: Binding affinity to H4 receptor at 10 uM relative to control; outline: as §6
[18] = molecular target: Histamine H1 receptor (Homo sapiens) (UniProt P35367); assay: Binding affinity to H1 receptor at 10 uM relative to control; outline: as §6
Sequence of Histamine H1 receptor (Homo sapiens) (P35367 whole entry): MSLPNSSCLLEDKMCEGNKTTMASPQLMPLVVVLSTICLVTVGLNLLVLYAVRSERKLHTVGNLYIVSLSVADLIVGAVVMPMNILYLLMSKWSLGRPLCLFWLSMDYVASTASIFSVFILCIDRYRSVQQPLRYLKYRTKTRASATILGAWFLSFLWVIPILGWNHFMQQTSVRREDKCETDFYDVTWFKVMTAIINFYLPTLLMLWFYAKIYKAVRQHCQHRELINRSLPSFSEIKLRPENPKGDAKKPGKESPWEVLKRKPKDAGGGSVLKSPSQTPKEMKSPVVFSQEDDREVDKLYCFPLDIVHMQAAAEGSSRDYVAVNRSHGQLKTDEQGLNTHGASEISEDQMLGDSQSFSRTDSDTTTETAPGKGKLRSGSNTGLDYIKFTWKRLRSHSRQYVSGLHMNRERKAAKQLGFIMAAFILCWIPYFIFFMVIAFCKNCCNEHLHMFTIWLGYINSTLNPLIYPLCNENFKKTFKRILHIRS

[19] = system: Rattus norvegicus; assay: Effect on sleep-awake cycle in EEG/EMG Sprague-Dawley rat model assessed as increase in wakefulness at 0.3 mg/kg, po measured for 2 hrs; format: functional, organism-based; parameters: dose 0.3 mg/kg; outline: as §5
[20] = system: Rattus norvegicus; assay: Effect on sleep-awake cycle in EEG/EMG Sprague-Dawley rat model assessed as increase in wakefulness at 0.3 mg/kg, po measured for 1 hr; format: functional, organism-based; parameters: dose 0.3 mg/kg; outline: as §5
[21] = system: Rattus norvegicus; assay: Effect on sleep-awake cycle in EEG/EMG Sprague-Dawley rat model assessed as increase in wakefulness at 0.6 mg/kg, po measured for 4 hrs; format: functional, organism-based; parameters: dose 0.6 mg/kg; outline: as §5
[22] = Half life in Sprague-Dawley rat at 10 mg/kg, iv by LC-MS/MS analysis; format: ADME, organism-based; parameters: dose 10 mg/kg, route intravenous; conditions: in vivo; outline: as §4
[23] = Oral bioavailability in Sprague-Dawley rat at 10 mg/kg by LC-MS/MS analysis; format: ADME, organism-based; conditions: in vivo; outline: as §4
[24] = system: Rattus norvegicus; assay: Volume of distribution at steady state in Sprague-Dawley rat at 10 mg/kg, po and iv by LC-MS/MS analysis; format: ADME, organism-based; parameters: dose 10 mg/kg, route oral; conditions: in vivo; outline: as §3
[25] = Tmax in Sprague-Dawley rat at 10 mg/kg, po and iv by LC-MS/MS analysis; format: ADME, organism-based; parameters: dose 10 mg/kg, route oral; conditions: in vivo; outline: as §3
[26] = Ratio of drug level in brain to plasma in Sprague-Dawley rat at 10 mg/kg, po and iv after 0.75 to 3 hrs by LC-MS/MS analysis; format: ADME, organism-based; parameters: dose 10 mg/kg, route oral; conditions: read-out: BPR
Outline: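 Brain (µg/mg) and plasma (µg/mL) levels were measured after oral dosing, with three rats per time point. The b/p ratio was the mean of the nine individual ratios.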

[27] = Cmax in Sprague-Dawley rat plasma at 10 mg/kg, po and iv by LC-MS/MS analysis; format: ADME, organism-based; parameters: dose 10 mg/kg, route oral; outline: as §4
[28] = molecular target: hERG (KCNH2) (Homo sapiens, UniProt Q12809); assay: Inhibition of human ERG at 3 uM by patch-clamp assay
Sequence of hERG (KCNH2) (Q12809 whole entry): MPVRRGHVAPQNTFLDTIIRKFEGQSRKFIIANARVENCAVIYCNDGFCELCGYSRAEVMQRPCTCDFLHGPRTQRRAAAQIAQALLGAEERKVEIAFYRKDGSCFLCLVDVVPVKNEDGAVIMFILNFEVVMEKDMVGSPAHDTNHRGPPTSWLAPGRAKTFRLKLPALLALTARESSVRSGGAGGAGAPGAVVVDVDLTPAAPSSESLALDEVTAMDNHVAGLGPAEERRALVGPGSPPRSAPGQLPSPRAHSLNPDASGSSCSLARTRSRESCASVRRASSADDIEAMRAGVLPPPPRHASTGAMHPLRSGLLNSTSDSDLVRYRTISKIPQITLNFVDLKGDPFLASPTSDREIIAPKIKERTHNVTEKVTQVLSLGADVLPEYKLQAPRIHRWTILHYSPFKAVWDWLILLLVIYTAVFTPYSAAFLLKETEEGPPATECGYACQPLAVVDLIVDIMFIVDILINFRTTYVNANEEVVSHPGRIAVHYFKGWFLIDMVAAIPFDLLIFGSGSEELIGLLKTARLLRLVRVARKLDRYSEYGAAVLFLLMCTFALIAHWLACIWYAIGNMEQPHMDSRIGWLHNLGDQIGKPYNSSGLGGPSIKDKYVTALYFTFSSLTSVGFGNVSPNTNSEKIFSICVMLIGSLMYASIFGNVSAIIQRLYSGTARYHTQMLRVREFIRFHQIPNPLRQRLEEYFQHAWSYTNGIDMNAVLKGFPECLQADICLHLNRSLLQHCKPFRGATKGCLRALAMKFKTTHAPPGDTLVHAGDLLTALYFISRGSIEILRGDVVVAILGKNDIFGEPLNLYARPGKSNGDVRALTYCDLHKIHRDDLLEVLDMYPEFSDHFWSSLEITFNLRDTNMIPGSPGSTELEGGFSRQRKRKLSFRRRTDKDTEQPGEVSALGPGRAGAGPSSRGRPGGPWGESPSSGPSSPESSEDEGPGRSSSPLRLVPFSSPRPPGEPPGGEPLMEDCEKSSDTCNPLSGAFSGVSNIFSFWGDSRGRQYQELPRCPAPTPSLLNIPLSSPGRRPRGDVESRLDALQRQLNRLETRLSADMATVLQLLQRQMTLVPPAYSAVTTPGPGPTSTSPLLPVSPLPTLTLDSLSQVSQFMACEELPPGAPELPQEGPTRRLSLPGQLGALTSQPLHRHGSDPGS

[29] = molecular target: Voltage-gated inwardly rectifying potassium channel KCNH2 (Homo sapiens, UniProt Q12809); assay: Inhibition of human ERG by patch-clamp assay
Sequence of Voltage-gated inwardly rectifying potassium channel KCNH2 (Q12809 whole entry): as above

[30] = system: Rattus norvegicus; assay: Inhibition of RAMH-induced dipsogenia in Sprague-Dawley rat at 0.6 mg/kg, po administered 6 hrs prior to RAMH challenge measured up to 20 mins; format: functional; outline: as §2

Structure (SMILES): CCCS(=O)(=O)c1ccc(-c2ccc(CCN3CCC[C@H]3C)cc2)cc1
- BPR [1]: 0.7
- Tmax [2]: 180 min
- minimal effective dose [3]: 0.3 mg/kg
- Tmax [4]: 6 min
- bioavailability [5]: < 0.1%
- half-life [6]: 18 min
- Vdss [7]: 5.9 L/kg
- Cmax [8]: 449 ng/mL
- Ki [9]: 0.6 nM
- Cmax [10]: 6 ng/mL

Structure (SMILES): COCCS(=O)(=O)c1ccc(-c2ccc(CCN3CCC[C@H]3C)cc2)cc1 [listing 1 of 2 here]
- inhibition [11]: Active
- inhibition [12]: inactive
- inhibition [13]: Active

Structure (SMILES): COCCS(=O)(=O)c1ccc(-c2ccc(CCN3CCC[C@H]3C)cc2)cc1.Cl
- solubility [14]: > 30 mg/mL

Structure (SMILES): COCCCS(=O)(=O)c1ccc(-c2ccc(CCN3CCC[C@H]3C)cc2)cc1
- Activity [15]: Active
- inhibition [11]: Active
- inhibition [16]: < 50%
- inhibition [17]: < 50%
- inhibition [12]: inactive
- inhibition [18]: < 50%
- inhibition [13]: Active
- Activity [19]: inactive
- Activity [20]: Active
- Activity [21]: inactive

Structure (SMILES): C[C@@H]1CCCN1CCc1ccc(-c2ccc(S(=O)(=O)Cc3ccccc3)cc2)cc1
- inhibition at 3 µM [28]: 95%
- Ki [9]: 0.6 nM

Structure (SMILES): CCOCCS(=O)(=O)c1ccc(-c2ccc(CCN3CCC[C@H]3C)cc2)cc1
- inhibition at 3 µM [28]: 45%
- minimal effective dose [3]: 0.3 mg/kg
- Ki [9]: 1 nM

Structure (SMILES): COCCS(=O)(=O)c1ccc(-c2ccc(CCN3CCC[C@H]3C)cc2)cc1 [listing 2 of 2 here]
- half-life [22]: 42 min
- IC50 [29]: 7400 nM
- inhibition at 3 µM [28]: 29%
- minimal effective dose [3]: 0.3 mg/kg
- inhibition in vivo at 0.6 mg/kg [30]: < 20%
- bioavailability [23]: 68.5%
- Vdss [24]: 7.6 L/kg
- Tmax [25]: 18 min
- Kp [26]: 1.73
- Cmax [27]: 184 ng/mL
- Ki [9]: 1.4 nM

Now from value to molecule, other results behind:

- half-life [22]: 216 min
- bioavailability [23]: 100%
- Vdss [24]: 19.8 L/kg
- Tmax [25]: 240 min
- Kp [26]: 3.03
- Cmax [27]: 218 ng/mL
- Ki [9]: 1.3 nM
Structure (SMILES): C[C@@H]1CCCN1CCc1ccc(-c2ccc(S(C)(=O)=O)cc2)cc1
- minimal effective dose [3]: 0.3 mg/kg

- Ki [9]: 1 nM
Structure (SMILES): C[C@@H]1CCCN1CCc1ccc(-c2ccc(S(=O)(=O)C3CCCC3)cc2)cc1

- Ki [9]: 2.44 nM
Structure (SMILES): COCS(=O)(=O)c1ccc(-c2ccc(CCN3CCC[C@H]3C)cc2)cc1
